Laboratory results: ChEMBL document CHEMBL5506039, “Discovery and Optimization of Tambjamines as a Novel Class of Antileishmanial Agents” (J Med Chem, 2024)

What was measured:
[1] = Cytotoxicity against mouse J774.A1 cells assessed as reduction in cell survival measured after 96 hrs by SYBR Green II dye based analysis; format: toxicity
How it was run: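 Uninfected J774A.1 macrophages, 1 × 10⁴ cells/well in DMEM/10% HI-FBS, reattached 3 h, then exposed to compounds for 96 h. DNA content read after lysis with SYBR Green II (1:1000 in 1% Triton/PBS), 1 h dark at room temperature, fluorescence Ex 485/Em 535.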

[2] = Metabolic stability in pre-warmed pooled mouse liver microsomes assessed as half life at 1 uM measured upto 60 mins by LC-MS analysis; format: ADME, Microsome
How it was run: (§1)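 Compound at 1 μM final with 0.5 mg/mL pooled human or mouse liver microsomes, 1.3 mM NADP and 3.3 mM MgCl₂ in 100 mM potassium phosphate, pH 7.4. Reaction started with 1 U/mL G6PD at 37 °C with shaking.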

[3] = Metabolic stability in pre-warmed pooled human liver microsomes assessed as half life at 1 uM measured upto 60 mins by LC-MS analysis; format: ADME, Microsome; how it was run: as §1
[4] = Cytotoxicity against mouse J774.A1 cells assessed as cell survival at 0.1 uM measured after 96 hrs by SYBR Green II dye based analysis relative to control; format: toxicity; settings: read-out: Survival
How it was run: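 Uninfected J774A.1 mouse macrophages were plated at 1 × 10⁴ cells/well in DMEM with 10% heat-inactivated FBS and left 3 h at 37 °C to reattach. Compounds were added from DMSO, and analogues were screened at 0.1 μM. After 96 h at 37 °C in 5% CO₂, medium was removed. SYBR Green II (1:1000 in 1% Triton/PBS) was added for 1 h in the dark at room temperature, and fluorescence was read at Ex 485/Em 535 as a DNA-content measure of viability.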

Leishmania mexicana [5] = assay: Antileishmanial activity against Leishmania mexicana MNYC/BZ/62/M379 amastigotes expressing red-shifted firefly luciferase from integrated ribosomal (28S) RNA locus infected in mouse J774.A1 cells assessed as parasite survival at 0.1 uM measured after 96 hrs by luminescence based analysis relative to control; format: functional; settings: MNYC/BZ/62/M379, J774.A1
[6] = Therapeutic index, ratio of EC50 for mouse J774.A1 cells to EC50 for antileishmanial activity against Leishmania mexicana MNYC/BZ/62/M379 amastigotes expressing red-shifted firefly luciferase from integrated ribosomal (28S) RNA locus infected in mouse J774.A1 cells; format: toxicity, cell-based; settings: read-out: TI
Leishmania mexicana [7] = assay: Antileishmanial activity against Leishmania mexicana MNYC/BZ/62/M379 amastigotes expressing red-shifted firefly luciferase from integrated ribosomal (28S) RNA locus infected in mouse J774.A1 cells assessed as reduction in parasite survival measured after 96 hrs by luminescence based analysis; format: functional, organism-based; settings: MNYC/BZ/62/M379, J774.A1, 96 h
How it was run: (§2)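 J774A.1 macrophages infected with stationary-phase luciferase-expressing promastigotes at 10:1 parasites:macrophage, overnight at 37 °C, 5% CO₂. Non-internalized parasites washed off and 1 × 10⁴ cells/well replated in MEM/10% HI-FBS. Compounds in DMSO added as serial 3-fold dilutions (typically 10 μM–1 nM) for 96 h. Luciferase luminescence read; EC50 from log-transformed sigmoidal variable-slope fit. Mean ± SD of ≥2 independent experiments.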

Leishmania donovani = assay: Antileishmanial activity against Leishmania donovani amastigotes expressing red-shifted firefly luciferase from integrated ribosomal (28S) RNA locus infected in mouse J774.A1 cells assessed as reduction in parasite growth measured after 96 hrs by luminescence based analysis; format: functional, organism-based; settings: J774.A1, 96 h; how it was run: as §2
[8] = Therapeutic index, ratio of IC50 for human HepG2 cells to EC50 for antileishmanial activity against Leishmania donovani amastigotes expressing red-shifted firefly luciferase from integrated ribosomal (28S) RNA locus infected in mouse J774.A1 cells; format: toxicity, cell-based; settings: read-out: TI
How it was run: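 TI computed as HepG2 IC50 divided by L. donovani EC50. HepG2: MTT assay with 48 h exposure to 10–0.15 μg/mL (1.6-fold dilutions), triplicates, sigmoidal variable-slope fit. Amastigotes: J774A.1 macrophages infected with RS-luciferase promastigotes at 10:1, washed after 24 h, then 96 h compound exposure (3-fold dilutions, 10 μM–1 nM) in MEM/10% HI-FBS at 37 °C, 5% CO₂; luciferase readout.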

SMILES	EC50 at 96 h [1] [nM]	half-life at 1 µM [2] [min]	half-life at 1 µM [3] [min]	viability at 96 h, 0.1 µM [4] [%]	survival at 0.1 µM (Leishmania mexicana [5]) [%]	selectivity ratio [6]	EC50 (Leishmania mexicana [7]) [nM]	EC50 (Leishmania donovani) [nM]	selectivity ratio [8]
COC1=CC(c2ccc[nH]2)=N/C1=C\Nc1ccc(Oc2ccc(OC)cc2)cc1	> 1000	30.1	> 60	50.2	8.65	> 15	66	–	–
Cl.FC(F)(F)Oc1ccc(OC2=CC(c3ccc[nH]3)=N/C2=C\NC23CC4CC(CC(C4)C2)C3)cc1	353	> 60	> 60	80.7	35.7	8.6	41	–	–
COC1=CC(c2ccc[nH]2)=N/C1=C\Nc1ccc(C)cc1.Cl	171	28.9	30	50.8	5.49	4.2	41	–	–
COC1=CC(c2ccc(Cc3ccc(OC)cc3)[nH]2)=N/C1=C\NC1CCCCCCC1.Cl	547	–	50.8	84.8	-0.11	35	15.8	–	–
CCC1=C/C(=C\NC23CC4CC(CC(C4)C2)C3)N=C1c1ccc[nH]1	884	–	–	50	11.3	24	37.5	90.5	168
COC1=CC(c2ccc(Cc3ccc(OC)cc3)[nH]2)=N/C1=C\NC1CCCCCC1.Cl	959	–	25.6	84.6	-0.11	59	16.2	–	–
COC1=CC(c2ccc(Cc3ccc(OC)cc3)[nH]2)=N/C1=C\NC1CCCCC1.Cl	946	–	19.7	84.6	0.01	42	22.6	–	–
C(/NCC1CCCCCC1)=C1/N=C(c2ccc[nH]2)C2=C1CCCC2.Cl	–	> 60	> 60	75	16.1	–	–	–	–
CCc1ccc(C2=N/C(=C\NC3CCCCCC3)C(OC)=C2)[nH]1.Cl	512	–	> 60	52.5	0.3	14	37.1	–	–
COC1=CC(c2ccc[nH]2)=N/C1=C\Nc1ccc2c(c1)OCCO2.Cl	> 1000	15.8	> 60	77.3	9.03	> 31	32	–	–
CCc1c[nH]c(C2=N/C(=C\NC3CCCCCC3)C(C)=C2C)c1.Cl	1330	11	> 60	63.3	23.8	11	117	–	–
COC1=CC(c2ccc[nH]2)=N/C1=C\Nc1cccc(OC(F)(F)F)c1.Cl	760	15.8	> 60	83.7	11.4	14	54	–	–
COC1=CC(c2ccc(Cc3ccc(OC)cc3)[nH]2)=N/C1=C\NC1CCCC1.Cl	717	–	11.7	86.6	1.4	30	23.8	–	–
COC1=CC(c2ccc[nH]2)=N/C1=C\Nc1ccc(OC(F)(F)F)cc1.Cl	> 1000	–	> 60	89.6	18.9	> 14	72.5	–	–
COc1ccc(Oc2ccc(N/C=C3\N=C(c4ccc[nH]4)C4=C3CCCC4)cc2)cc1.Cl	–	> 60	> 60	62.5	89.8	–	–	–	–
Cc1ccc(Oc2ccc(N/C=C3\N=C(c4ccc[nH]4)C4=C3CCCC4)cc2)cc1.Cl	–	> 60	> 60	58.2	102	–	–	–	–
COC1=CC(c2ccc(-c3ccc(OC)cc3)[nH]2)=N/C1=C\NC1CCCCCC1.Cl	450	> 60	> 60	77.3	-0.02	24	18.8	–	–
COC1=CC(c2ccc[nH]2)=N/C1=C\Nc1ccc(Cl)c(Cl)c1.Cl	> 1000	–	56.2	67.5	23.8	> 10	100	–	–
COC1=CC(c2ccc[nH]2)=N/C1=C\N[C@H]1CC[C@H](NC(=O)OC(C)(C)C)CC1	2990	9.71	8.45	51.1	28.3	34	87.7	–	–
COC1=CC(c2ccc[nH]2)=N/C1=C\Nc1cccc(Cl)c1.Cl	570	–	> 60	65.3	13.6	6.2	91.5	–	–
COC1=CC(c2ccc(Cc3ccc(OC)cc3)[nH]2)=N/C1=C\NC12CC3CC(CC(C3)C1)C2.Cl	> 1000	> 60	> 60	59.6	-0.05	> 88	11.3	–	–
COC1=CC(c2ccc[nH]2)=N/C1=C\Nc1ccccc1	1040	–	–	72.8	14.3	14	73	226	–
